The source made the active and inactive calls. No cut-off for these calls is given here.
Target: T1, Nitric oxide synthase, inducible (Mus musculus) (UniProt P29477)
T1 sequence (whole entry): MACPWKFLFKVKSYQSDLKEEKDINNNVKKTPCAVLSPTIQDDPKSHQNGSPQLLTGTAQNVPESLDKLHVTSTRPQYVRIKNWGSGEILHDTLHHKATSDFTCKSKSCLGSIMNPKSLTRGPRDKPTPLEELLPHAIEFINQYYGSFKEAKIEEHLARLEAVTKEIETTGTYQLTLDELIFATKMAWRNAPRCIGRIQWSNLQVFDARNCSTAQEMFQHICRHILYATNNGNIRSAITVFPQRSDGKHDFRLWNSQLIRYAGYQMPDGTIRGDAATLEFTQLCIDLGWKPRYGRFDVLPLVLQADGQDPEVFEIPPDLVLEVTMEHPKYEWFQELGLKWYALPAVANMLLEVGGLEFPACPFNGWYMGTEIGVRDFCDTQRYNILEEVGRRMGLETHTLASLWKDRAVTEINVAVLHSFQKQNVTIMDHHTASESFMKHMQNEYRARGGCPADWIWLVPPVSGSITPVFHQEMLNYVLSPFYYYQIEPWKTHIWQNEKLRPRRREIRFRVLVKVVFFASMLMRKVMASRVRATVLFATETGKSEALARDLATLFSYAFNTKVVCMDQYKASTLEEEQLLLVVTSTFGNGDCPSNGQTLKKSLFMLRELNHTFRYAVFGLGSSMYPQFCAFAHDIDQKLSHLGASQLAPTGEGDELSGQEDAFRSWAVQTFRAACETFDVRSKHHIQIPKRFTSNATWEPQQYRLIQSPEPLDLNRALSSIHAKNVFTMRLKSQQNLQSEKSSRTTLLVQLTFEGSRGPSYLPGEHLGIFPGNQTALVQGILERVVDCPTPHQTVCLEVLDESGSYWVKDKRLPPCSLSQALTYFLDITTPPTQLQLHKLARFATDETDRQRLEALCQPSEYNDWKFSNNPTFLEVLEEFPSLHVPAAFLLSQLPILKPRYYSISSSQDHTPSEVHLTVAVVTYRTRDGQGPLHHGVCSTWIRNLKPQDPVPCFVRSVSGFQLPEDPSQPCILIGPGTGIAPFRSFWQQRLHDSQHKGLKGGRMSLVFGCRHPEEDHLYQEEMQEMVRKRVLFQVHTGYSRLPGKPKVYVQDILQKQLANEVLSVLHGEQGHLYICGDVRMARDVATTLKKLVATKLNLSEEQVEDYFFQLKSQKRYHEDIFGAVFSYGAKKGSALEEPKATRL
Experiment: Antiinflammatory activity in mouse RAW264.7 cells assessed as inhibition of LPS-induced iNOS activity up to 25 ug/ml incubated for 30 mins prior to LPS challenge measured after 24 hrs by Griess assay
Format: cell-based
Settings: not given
In short: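 RAW264.7 macrophages seeded at 50,000 cells/well and grown 24 h to ≥75% confluency. Compounds in serum-free medium added 30 min before LPS (5 μg/mL), then 24 h incubation. Nitrite in the supernatant measured with Griess reagent.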

SMILES	inhibition
O=c1oc2ccccc2n1CCCCN1CCN(CCn2c(=O)oc3ccccc32)CC1	inactive
O=c1oc2ccccc2n1CCCN1CCN(CCn2c(=O)oc3ccccc32)CC1	inactive
O=c1sc2ccccc2n1CCCCN1CCN(CCCCn2c(=O)sc3ccccc32)CC1	inactive
O=c1oc2ccccc2n1CCCN1CCN(CCCn2c(=O)oc3ccccc32)CC1	inactive
O=c1sc2ccccc2n1CCCCN1CCN(CCn2c(=O)sc3ccccc32)CC1	inactive
O=c1oc2ccccc2n1CCCCN1CCN(CCCn2c(=O)oc3ccccc32)CC1	inactive
O=c1oc2ccccc2n1CCN1CCN(CCn2c(=O)oc3ccccc32)CC1	inactive
O=c1sc2ccccc2n1CCN1CCN(CCn2c(=O)sc3ccccc32)CC1	inactive

Test system: not listed separately
Experiment: Antiinflammatory activity in human SW1353 cells assessed as inhibition of PMA-induced NF-kappaB activity incubated for 30 mins prior to PMA challenge measured after 8 hrs by luciferase reporter gene assay
Format: cell-based
Settings: not given
In short: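 SW1353 cells in DMEM/F12 with 10% FBS, electroporated with NF-κB luciferase plasmid (160 V, one 70-ms pulse), plated at 1.25 × 10⁵ cells/well. After 24 h, graded compound concentrations added 30 min before PMA 70 ng/mL, then 8 h incubation. Luciferase read-out, % inhibition versus vehicle, IC50 from dose curves. Sp-1 reporter served as nonspecific control.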

SMILES	IC50 [µM]
O=c1sc2ccccc2n1CCCCCCN1CCN(CCn2c(=O)sc3ccccc32)CC1	2.95
O=c1sc2ccccc2n1CCCCN1CCN(CCCCn2c(=O)sc3ccccc32)CC1	2.28
O=c1sc2ccccc2n1CCCCCN1CCN(CCCCn2c(=O)sc3ccccc32)CC1	1.18
O=c1oc2ccccc2n1CCCN1CCN(CCCn2c(=O)oc3ccccc32)CC1	4.91

Test system: SW1353
Experiment: Antiinflammatory activity in human SW1353 cells assessed as inhibition of PMA-induced NF-kappaB activity up to 25 ug/ml incubated for 30 mins prior to PMA challenge measured after 8 hrs by luciferase reporter gene assay
Format: cell-based
Settings: not given
In short: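 SW1353 chondrosarcoma cells grown in DMEM/F12 with 10% FBS at 37 °C, 5% CO2. Cells electroporated with an NF-κB luciferase plasmid (50 μg/mL, 160 V, one 70-ms pulse) and plated at 1.25 × 10⁵ cells/well. After 24 h, compound was added 30 min before PMA (70 ng/mL), then 8 h incubation. Luciferase read-out as % inhibition vs vehicle; IC50 from dose curves. Sp-1 served as a counter-screen.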

SMILES	inhibition
O=c1oc2ccccc2n1CCCCN1CCN(CCn2c(=O)oc3ccccc32)CC1	inactive
O=c1oc2ccccc2n1CCCN1CCN(CCn2c(=O)oc3ccccc32)CC1	inactive
O=c1sc2ccccc2n1CCCCN1CCN(CCn2c(=O)sc3ccccc32)CC1	inactive
O=c1oc2ccccc2n1CCCCN1CCN(CCCn2c(=O)oc3ccccc32)CC1	inactive
O=c1oc2ccccc2n1CCN1CCN(CCn2c(=O)oc3ccccc32)CC1	inactive
O=c1sc2ccccc2n1CCN1CCN(CCn2c(=O)sc3ccccc32)CC1	inactive

Test system: not listed separately
Experiment: Cytotoxicity against pig LLC-PK11 cells up to 25 ug/ml after 48 hrs by neutral red assay relative to control
Format: cell-based, Sus scrofa
Settings: llc-pk11, 48 h
In short: (§1)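 Cells grown in RPMI-1640 with 10% bovine calf serum and amikacin at 37 °C, 5% CO2. Seeded at 25,000 cells/well and grown 24 h, then exposed 48 h to samples diluted in serum-free medium. Viability by Neutral Red; % decrease vs vehicle; IC50 from dose curves. Triplicate runs, mean reported; doxorubicin as positive control.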

SMILES	Activity
O=c1oc2ccccc2n1CCCCN1CCN(CCn2c(=O)oc3ccccc32)CC1	Non-toxic
O=c1oc2ccccc2n1CCCN1CCN(CCn2c(=O)oc3ccccc32)CC1	Non-toxic
O=c1sc2ccccc2n1CCCCCCN1CCN(CCn2c(=O)sc3ccccc32)CC1	Non-toxic
O=c1sc2ccccc2n1CCCCN1CCN(CCCCn2c(=O)sc3ccccc32)CC1	Non-toxic
O=c1sc2ccccc2n1CCCCCN1CCN(CCCCn2c(=O)sc3ccccc32)CC1	Non-toxic
O=c1oc2ccccc2n1CCCN1CCN(CCCn2c(=O)oc3ccccc32)CC1	Non-toxic
O=c1sc2ccccc2n1CCCCN1CCN(CCn2c(=O)sc3ccccc32)CC1	Non-toxic
O=c1oc2ccccc2n1CCCCN1CCN(CCCn2c(=O)oc3ccccc32)CC1	Non-toxic
O=c1oc2ccccc2n1CCN1CCN(CCn2c(=O)oc3ccccc32)CC1	Non-toxic
O=c1sc2ccccc2n1CCN1CCN(CCn2c(=O)sc3ccccc32)CC1	Non-toxic

Test system: Vero
Experiment: Cytotoxicity against African green monkey Vero cells up to 25 ug/ml after 48 hrs by neutral red assay relative to control
Format: cell-based
Settings: chlorocebus sabaeus
In short: as §1

SMILES	Activity
O=c1oc2ccccc2n1CCCCN1CCN(CCn2c(=O)oc3ccccc32)CC1	Non-toxic
O=c1oc2ccccc2n1CCCN1CCN(CCn2c(=O)oc3ccccc32)CC1	Non-toxic
O=c1sc2ccccc2n1CCCCCCN1CCN(CCn2c(=O)sc3ccccc32)CC1	Non-toxic
O=c1sc2ccccc2n1CCCCN1CCN(CCCCn2c(=O)sc3ccccc32)CC1	Non-toxic
O=c1sc2ccccc2n1CCCCCN1CCN(CCCCn2c(=O)sc3ccccc32)CC1	Non-toxic
O=c1oc2ccccc2n1CCCN1CCN(CCCn2c(=O)oc3ccccc32)CC1	Non-toxic
O=c1sc2ccccc2n1CCCCN1CCN(CCn2c(=O)sc3ccccc32)CC1	Non-toxic
O=c1oc2ccccc2n1CCCCN1CCN(CCCn2c(=O)oc3ccccc32)CC1	Non-toxic
O=c1oc2ccccc2n1CCN1CCN(CCn2c(=O)oc3ccccc32)CC1	Non-toxic
O=c1sc2ccccc2n1CCN1CCN(CCn2c(=O)sc3ccccc32)CC1	Non-toxic

Test system: SK-OV-3
Experiment: Cytotoxicity against human SKOV3 cells up to 25 ug/ml after 48 hrs by neutral red assay relative to control
Format: cell-based
Settings: sk-ov-3, 48 h
In short: as §1

SMILES	Activity
O=c1oc2ccccc2n1CCCCN1CCN(CCn2c(=O)oc3ccccc32)CC1	Non-toxic
O=c1oc2ccccc2n1CCCN1CCN(CCn2c(=O)oc3ccccc32)CC1	Non-toxic
O=c1sc2ccccc2n1CCCCCCN1CCN(CCn2c(=O)sc3ccccc32)CC1	Non-toxic
O=c1sc2ccccc2n1CCCCN1CCN(CCCCn2c(=O)sc3ccccc32)CC1	Non-toxic
O=c1sc2ccccc2n1CCCCCN1CCN(CCCCn2c(=O)sc3ccccc32)CC1	Non-toxic
O=c1oc2ccccc2n1CCCN1CCN(CCCn2c(=O)oc3ccccc32)CC1	Non-toxic
O=c1sc2ccccc2n1CCCCN1CCN(CCn2c(=O)sc3ccccc32)CC1	Non-toxic
O=c1oc2ccccc2n1CCCCN1CCN(CCCn2c(=O)oc3ccccc32)CC1	Non-toxic
O=c1oc2ccccc2n1CCN1CCN(CCn2c(=O)oc3ccccc32)CC1	Non-toxic
O=c1sc2ccccc2n1CCN1CCN(CCn2c(=O)sc3ccccc32)CC1	Non-toxic

Test system: BT-549
Experiment: Cytotoxicity against human BT549 cells after 48 hrs by neutral red assay relative to control
Format: cell-based
Settings: BT-549, 48 h
In short: (§2)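 Cells grown in RPMI-1640 with 10% bovine calf serum and amikacin at 37°C, 5% CO₂. Seeded 25,000 cells/well, grown 24 h, then exposed to compounds diluted in serum-free medium for 48 h. Viability by Neutral Red uptake, % decrease versus vehicle control. IC50 from dose curves, triplicate means. Doxorubicin positive control.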

SMILES	IC50 [µM]
O=c1sc2ccccc2n1CCCCCCN1CCN(CCn2c(=O)sc3ccccc32)CC1	25
O=c1sc2ccccc2n1CCCCCN1CCN(CCCCn2c(=O)sc3ccccc32)CC1	22.1

Test system: BT-549
Experiment: Cytotoxicity against human BT549 cells up to 25 ug/ml after 48 hrs by neutral red assay relative to control
Format: cell-based
Settings: bt-549, 48 h
In short: as §1

SMILES	Activity
O=c1oc2ccccc2n1CCCCN1CCN(CCn2c(=O)oc3ccccc32)CC1	Non-toxic
O=c1oc2ccccc2n1CCCN1CCN(CCn2c(=O)oc3ccccc32)CC1	Non-toxic
O=c1sc2ccccc2n1CCCCN1CCN(CCCCn2c(=O)sc3ccccc32)CC1	Non-toxic
O=c1oc2ccccc2n1CCCN1CCN(CCCn2c(=O)oc3ccccc32)CC1	Non-toxic
O=c1sc2ccccc2n1CCCCN1CCN(CCn2c(=O)sc3ccccc32)CC1	Non-toxic
O=c1oc2ccccc2n1CCCCN1CCN(CCCn2c(=O)oc3ccccc32)CC1	Non-toxic
O=c1oc2ccccc2n1CCN1CCN(CCn2c(=O)oc3ccccc32)CC1	Non-toxic
O=c1sc2ccccc2n1CCN1CCN(CCn2c(=O)sc3ccccc32)CC1	Non-toxic

Test system: KB
Experiment: Cytotoxicity against human KB cells up to 25 ug/ml after 48 hrs by neutral red assay relative to control
Format: cell-based
Settings: not given
In short: as §1

SMILES	Activity
O=c1oc2ccccc2n1CCCCN1CCN(CCn2c(=O)oc3ccccc32)CC1	Non-toxic
O=c1oc2ccccc2n1CCCN1CCN(CCn2c(=O)oc3ccccc32)CC1	Non-toxic
O=c1sc2ccccc2n1CCCCCCN1CCN(CCn2c(=O)sc3ccccc32)CC1	Non-toxic
O=c1sc2ccccc2n1CCCCN1CCN(CCCCn2c(=O)sc3ccccc32)CC1	Non-toxic
O=c1sc2ccccc2n1CCCCCN1CCN(CCCCn2c(=O)sc3ccccc32)CC1	Non-toxic
O=c1oc2ccccc2n1CCCN1CCN(CCCn2c(=O)oc3ccccc32)CC1	Non-toxic
O=c1sc2ccccc2n1CCCCN1CCN(CCn2c(=O)sc3ccccc32)CC1	Non-toxic
O=c1oc2ccccc2n1CCCCN1CCN(CCCn2c(=O)oc3ccccc32)CC1	Non-toxic
O=c1oc2ccccc2n1CCN1CCN(CCn2c(=O)oc3ccccc32)CC1	Non-toxic
O=c1sc2ccccc2n1CCN1CCN(CCn2c(=O)sc3ccccc32)CC1	Non-toxic

Test system: SK-MEL
Experiment: Cytotoxicity against human SK-MEL cells after 48 hrs by neutral red assay relative to control
Format: cell-based
Settings: not given
In short: as §2

SMILES	IC50 [µM]
O=c1sc2ccccc2n1CCCCCCN1CCN(CCn2c(=O)sc3ccccc32)CC1	25
O=c1sc2ccccc2n1CCCCCN1CCN(CCCCn2c(=O)sc3ccccc32)CC1	17.5

Test system: SK-MEL
Experiment: Cytotoxicity against human SK-MEL cells up to 25 ug/ml after 48 hrs by neutral red assay relative to control
Format: cell-based
Settings: not given
In short: as §1

SMILES	Activity
O=c1oc2ccccc2n1CCCCN1CCN(CCn2c(=O)oc3ccccc32)CC1	Non-toxic
O=c1oc2ccccc2n1CCCN1CCN(CCn2c(=O)oc3ccccc32)CC1	Non-toxic
O=c1sc2ccccc2n1CCCCN1CCN(CCCCn2c(=O)sc3ccccc32)CC1	Non-toxic
O=c1oc2ccccc2n1CCCN1CCN(CCCn2c(=O)oc3ccccc32)CC1	Non-toxic
O=c1sc2ccccc2n1CCCCN1CCN(CCn2c(=O)sc3ccccc32)CC1	Non-toxic
O=c1oc2ccccc2n1CCCCN1CCN(CCCn2c(=O)oc3ccccc32)CC1	Non-toxic
O=c1oc2ccccc2n1CCN1CCN(CCn2c(=O)oc3ccccc32)CC1	Non-toxic
O=c1sc2ccccc2n1CCN1CCN(CCn2c(=O)sc3ccccc32)CC1	Non-toxic
